In ChEMBL document CHEMBL1154780, “Synthesis of new linear guanidines and macrocyclic amidinourea derivatives endowed with high antifungal activity against Candida spp. and Aspergillus spp” (J Med Chem, 2009):
Converted amounts (≈) assume the structure as drawn.

Tests used:
Candida tropicalis = test: Anticandidal activity against Candida tropicalis 86E after 24 hrs by spectrophotometry; type: functional
Pichia kudriavzevii [1] = test: Anticandidal activity against Candida krusei 193T after 24 hrs by spectrophotometry; type: functional
Candida albicans [2] = test: Anticandidal activity against Candida albicans 4T after 24 hrs by spectrophotometry; type: functional
Pichia kudriavzevii [3] = test: Anticandidal activity against Candida krusei ATCC 14243 after 24 hrs by spectrophotometry; type: functional; conditions: ATCC 14243, 24 h
Candida albicans [4] = test: Anticandidal activity against Candida albicans 53T after 24 hrs by spectrophotometry; type: functional
Candida parapsilosis [5] = test: Anticandidal activity against Candida parapsilosis 81E after 24 hrs by spectrophotometry; type: functional; conditions: Lodderomyces parapsilosis
Candida albicans [6] = test: Anticandidal activity against Candida albicans ATCC 60193 after 24 hrs by spectrophotometry; type: functional; conditions: ATCC 60193, 24 h
Candida parapsilosis [7] = test: Anticandidal activity against Candida parapsilosis ATCC 34136 after 24 hrs by spectrophotometry; type: functional; conditions: Lodderomyces parapsilosis, ATCC 34136, 24 h
Candida albicans [8] = test: Anticandidal activity against Candida albicans 15T after 24 hrs by spectrophotometry; type: functional
Candida parapsilosis [9] = test: Anticandidal activity against Candida parapsilosis 64E after 24 hrs by spectrophotometry; type: functional; conditions: Lodderomyces parapsilosis
Nakaseomyces glabratus = test: Anticandidal activity against Candida glabrata 70E after 24 hrs by spectrophotometry; type: functional
Aspergillus fumigatus [10] = test: Antifungal activity against Aspergillus fumigatus isolated from patient bronchoalveolar lavage fluid after 48 hrs by broth microdilution method; type: functional; conditions: Lung
[11] = Therapeutic index, ratio of drug level reducing 50% viability of human lymphocytes at 37 degC to MIC50 for Candida sp.
Method in brief: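 Index is the lymphocyte concentration giving 50% viability at 37 °C divided by MIC50 for each Candida species; lymphocytes were exposed to 0–50 μM.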

[12] = Cytotoxicity against human lymphocytes assessed as cell viability up to 30 uM; type: cell-based, Lymphocyte; conditions: read-out: Activity
Method in brief: (§1)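 Human lymphocytes exposed to compound at concentrations between 0 and 50 μM, at both 25 and 37 °C; read-out is percent cell viability.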

Aspergillus niger [13] = test: Antifungal activity against Aspergillus niger isolated from patient nasal swab after 48 hrs by broth microdilution method; type: functional
[14] = Therapeutic index, ratio of drug level reducing 50% viability of human lymphocytes at 25 degC to MIC50 for Candida sp.
Aspergillus niger [15] = test: Antifungal activity against Aspergillus niger isolated from patient sputum after 48 hrs by broth microdilution method; type: functional
Aspergillus versicolor [16] = test: Antifungal activity against Aspergillus versicolor isolated from patient sputum after 48 hrs by broth microdilution method; type: functional
Aspergillus terreus = test: Antifungal activity against Aspergillus terreus isolated from patient bronchoalveolar lavage fluid after 48 hrs by broth microdilution method; type: functional; conditions: Lung
Aspergillus versicolor [17] = test: Antifungal activity against Aspergillus versicolor isolated from patient skin after 48 hrs by broth microdilution method; type: functional
Aspergillus flavus = test: Antifungal activity against Aspergillus flavus isolated from patient sputum after 48 hrs by broth microdilution method; type: functional
[18] = Cytotoxicity against human lymphocytes at 50 uM; type: cell-based; conditions: lymphocyte; method in brief: as §1
Aspergillus fumigatus [19] = test: Antifungal activity against Aspergillus fumigatus isolated from patient sputum after 48 hrs by broth microdilution method; type: functional
[20] = Cytotoxicity against human lymphocytes at 40 uM; type: cell-based; conditions: lymphocyte; method in brief: as §1

| Structure (SMILES) | MIC (Candida tropicalis) [µM] | MIC (Pichia kudriavzevii [1]) [µM] | MIC (Candida albicans [2]) [µM] | MIC (Pichia kudriavzevii [3]) [µM] | MIC (Candida albicans [4]) [µM] | MIC (Candida parapsilosis [5]) [µM] | MIC (Candida albicans [6]) [µM] | MIC (Candida parapsilosis [7]) [µM] | MIC (Candida albicans [8]) [µM] | MIC (Candida parapsilosis [9]) [µM] | MIC (Nakaseomyces glabratus) [µM] | further results |
| --- | --- | --- | --- | --- | --- | --- | --- | --- | --- | --- | --- | --- |
| N=C(N)NCCCCCCCCNCCCCCCCCNC(=N)NCC1CC1 | 5 (≈ 2.05 µg/mL) | 10 (≈ 4.1 µg/mL) | 10 (≈ 4.1 µg/mL) | 5 (≈ 2.05 µg/mL) | 10 (≈ 4.1 µg/mL) | 20 (≈ 8.19 µg/mL) | 20 (≈ 8.19 µg/mL) | 80 (≈ 32.8 µg/mL) | 20 (≈ 8.19 µg/mL) | 5 (≈ 2.05 µg/mL) | 20 (≈ 8.19 µg/mL) | – |
| CC(C)=CCNC(=N)NCCCCCCCCNCCCCCCCCNC(=N)N | 20 (≈ 8.47 µg/mL) | 20 (≈ 8.47 µg/mL) | 80 (≈ 33.9 µg/mL) | 40 (≈ 16.9 µg/mL) | 80 (≈ 33.9 µg/mL) | 40 (≈ 16.9 µg/mL) | 80 (≈ 33.9 µg/mL) | > 80 | 40 (≈ 16.9 µg/mL) | > 80 | 80 (≈ 33.9 µg/mL) | – |
| CC(C)=CCNC(=N)NCCCCCCCCNCCCCCCCCNC(=N)NCC=C(C)C | > 80 | 80 (≈ 39.3 µg/mL) | 80 (≈ 39.3 µg/mL) | 40 (≈ 19.7 µg/mL) | 80 (≈ 39.3 µg/mL) | > 80 | > 80 | > 80 | > 80 | > 80 | > 80 | – |
| CC(C)=CCNC(=N)NCCCCCCCCN1CCCCCCCCNC(=N)NC1=O | 20 (≈ 8.99 µg/mL) | 20 (≈ 8.99 µg/mL) | 20 (≈ 8.99 µg/mL) | 10 (≈ 4.5 µg/mL) | 20 (≈ 8.99 µg/mL) | 40 (≈ 18 µg/mL) | 40 (≈ 18 µg/mL) | > 80 | 20 (≈ 8.99 µg/mL) | > 80 | 80 (≈ 36 µg/mL) | – |
| N=C(NCCCCCCCCN1CCCCCCCCNC(=N)NC1=O)NCc1ccccc1 | 2.5 (≈ 1.18 µg/mL) | 10 (≈ 4.72 µg/mL) | 2.5 (≈ 1.18 µg/mL) | 20 (≈ 9.43 µg/mL) | 2.5 (≈ 1.18 µg/mL) | 20 (≈ 9.43 µg/mL) | 2.5 (≈ 1.18 µg/mL) | 80 (≈ 37.7 µg/mL) | 5 (≈ 2.36 µg/mL) | 20 (≈ 9.43 µg/mL) | 40 (≈ 18.9 µg/mL) | – |
| N=C(N)NCCCCCCCCN(CCCCCCCCNC(=N)N)C(=N)N | 1.25 (≈ 0.497 µg/mL) | 40 (≈ 15.9 µg/mL) | 5 (≈ 1.99 µg/mL) | 10 (≈ 3.98 µg/mL) | 20 (≈ 7.95 µg/mL) | > 80 | 5 (≈ 1.99 µg/mL) | > 80 | 10 (≈ 3.98 µg/mL) | > 80 | > 80 | – |
| C#CCNC(=N)NCCCCCCCCN1CCCCCCCCNC(=N)NC1=O | 5 (≈ 2.1 µg/mL) | 40 (≈ 16.8 µg/mL) | 80 (≈ 33.6 µg/mL) | 80 (≈ 33.6 µg/mL) | 5 (≈ 2.1 µg/mL) | 80 (≈ 33.6 µg/mL) | 2.5 (≈ 1.05 µg/mL) | 40 (≈ 16.8 µg/mL) | 2.5 (≈ 1.05 µg/mL) | 40 (≈ 16.8 µg/mL) | 80 (≈ 33.6 µg/mL) | – |
| C=C(C)CNC(=N)NCCCCCCCCN1CCCCCCCCNC(=N)NC1=O | 40 (≈ 17.4 µg/mL) | 80 (≈ 34.9 µg/mL) | 40 (≈ 17.4 µg/mL) | 40 (≈ 17.4 µg/mL) | 40 (≈ 17.4 µg/mL) | > 80 | 20 (≈ 8.71 µg/mL) | > 80 | 20 (≈ 8.71 µg/mL) | > 80 | 80 (≈ 34.9 µg/mL) | – |
| C/C=C/CNC(=N)NCCCCCCCCN1CCCCCCCCNC(=N)NC1=O | 1.25 (≈ 0.545 µg/mL) | 5 (≈ 2.18 µg/mL) | 1.25 (≈ 0.545 µg/mL) | 5 (≈ 2.18 µg/mL) | 2.5 (≈ 1.09 µg/mL) | 5 (≈ 2.18 µg/mL) | 2.5 (≈ 1.09 µg/mL) | 5 (≈ 2.18 µg/mL) | 1.25 (≈ 0.545 µg/mL) | 5 (≈ 2.18 µg/mL) | 20 (≈ 8.71 µg/mL) | MIC (Aspergillus fumigatus [10]): 36 µM (≈ 15.7 µg/mL); Ratio [11]: 1.9; viability [12]: 100%; MIC (Aspergillus niger [13]): 18 µM (≈ 7.84 µg/mL); Ratio [14]: 2.4; MIC (Aspergillus niger [15]): 18 µM (≈ 7.84 µg/mL); MIC (Aspergillus versicolor [16]): 18 µM (≈ 7.84 µg/mL); MIC (Aspergillus terreus): 73 µM (≈ 31.8 µg/mL); MIC (Aspergillus versicolor [17]): 4 µM (≈ 1.74 µg/mL); MIC (Aspergillus flavus): 36 µM (≈ 15.7 µg/mL); Activity [18]: 43%; MIC (Aspergillus fumigatus [19]): 73 µM (≈ 31.8 µg/mL); Activity [20]: 78% |
| C[C@@H]1[C@H](O)[C@@H](C)/C=C/C=C/C=C/C=C/C=C/C=C/C=C/[C@H](O[C@@H]2O[C@H](C)[C@@H](O)[C@H](N)[C@@H]2O)C[C@@H]2O[C@](O)(C[C@@H](O)C[C@@H](O)[C@H](O)CC[C@@H](O)C[C@@H](O)CC(=O)O[C@H]1C)C[C@H](O)[C@H]2C(=O)O [AMPHOTERICIN B] | – | – | – | – | – | – | – | – | – | – | – | MIC (Aspergillus fumigatus [10]): 0.27 µM (≈ 0.25 µg/mL); MIC (Aspergillus niger [13]): 0.135 µM (≈ 0.125 µg/mL); MIC (Aspergillus niger [15]): 0.27 µM (≈ 0.25 µg/mL); MIC (Aspergillus versicolor [16]): 0.54 µM (≈ 0.499 µg/mL); MIC (Aspergillus terreus): 1 µM (≈ 0.924 µg/mL); MIC (Aspergillus versicolor [17]): 0.135 µM (≈ 0.125 µg/mL); MIC (Aspergillus flavus): 2.1 µM (≈ 1.94 µg/mL); MIC (Aspergillus fumigatus [19]): 0.135 µM (≈ 0.125 µg/mL) |
| OC(Cn1cncn1)(Cn1cncn1)c1ccc(F)cc1F [FLUCONAZOLE] | 52 (≈ 15.9 µg/mL) | 418 (≈ 128 µg/mL) | 209 (≈ 64 µg/mL) | 209 (≈ 64 µg/mL) | 418 (≈ 128 µg/mL) | 13 (≈ 3.98 µg/mL) | 0.8 (≈ 0.245 µg/mL) | 6.5 (≈ 1.99 µg/mL) | 209 (≈ 64 µg/mL) | 32 (≈ 9.8 µg/mL) | 209 (≈ 64 µg/mL) | – |
| N=C(N)NCCCCCCCCNCCCCCCCCNC(=N)N [IMINOCTADIENE] | 1.25 (≈ 0.444 µg/mL) | 20 (≈ 7.11 µg/mL) | 80 (≈ 28.4 µg/mL) | 20 (≈ 7.11 µg/mL) | 40 (≈ 14.2 µg/mL) | 20 (≈ 7.11 µg/mL) | 80 (≈ 28.4 µg/mL) | > 80 | 80 (≈ 28.4 µg/mL) | 40 (≈ 14.2 µg/mL) | 40 (≈ 14.2 µg/mL) | – |
| CCC(C)n1ncn(-c2ccc(N3CCN(c4ccc(OCC5COC(Cn6cncn6)(c6ccc(Cl)cc6Cl)O5)cc4)CC3)cc2)c1=O (stereo not given) [ITRACONAZOLE] | – | – | – | – | – | – | – | – | – | – | – | MIC (Aspergillus fumigatus [10]): 0.04 µM (≈ 0.0282 µg/mL); MIC (Aspergillus niger [13]): 0.35 µM (≈ 0.247 µg/mL); MIC (Aspergillus niger [15]): 0.35 µM (≈ 0.247 µg/mL); MIC (Aspergillus versicolor [16]): 0.02 µM (≈ 0.0141 µg/mL); MIC (Aspergillus terreus): 0.35 µM (≈ 0.247 µg/mL); MIC (Aspergillus versicolor [17]): 0.35 µM (≈ 0.247 µg/mL); MIC (Aspergillus flavus): 0.04 µM (≈ 0.0282 µg/mL); MIC (Aspergillus fumigatus [19]): 0.35 µM (≈ 0.247 µg/mL) |
